Bioassay records: PubChem, several laboratories
Lung fibro prol – blocks proliferation of human lung fibroblasts | LL 47 human lung fibroblast viability, ATP luminescence; active compounds read low | actives 1.1% (n = 85,000) | viability, % at 10 µM;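 active = viability at or below 50% in the single dose screen; inactive = viability above 50%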;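 also: compound exposure lasted 72 h before the ATP readout; 100% = median luminescence of untreated cell-only wells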
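Test system: LL 47 human lung fibroblasts / Quantity: 1,150 cells in each well / Medium: IMEM growth medium with 15% fetal bovine serum / Incubation: 72 h compound exposure at 37 °C after overnight plating / Detection: CellTiter-Glo luminescence measuring cellular ATP / Read-out: % viability versus median cells-only luminescence / Benchmarks: cell-only wells, no compound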
Jurkat viability – cytotoxicity toward Jurkat cells. inhibition, % at 4 µM. actives 1.2% (n = 56,000). Jurkat E6.1 viability, ATP luminescence, 48 h;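 active = inhibition above the mean inhibition of all tested compounds plus 3 SD, cut at about 28% in these data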
H69AR growth 86K – blocks growth of human H69AR lung tumor cells; H69AR lung tumor viability, ATP luminescence, 72 h; active compounds read low; viability, % at 10 µM; actives 6% (n = 85,000);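 active = viability at or below 40%; inactive = viability above 40%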;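 also: multidrug resistant small cell line overexpressing MRP-1 efflux transporter; 100% = mean luminescence of untreated control wells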
HUVEC inhibit – inhibitors of human endothelial cell proliferation | viability, % at 10 µM (by protocol) | AID 648 | HUVEC proliferation, CellTiter-Glo luminescence, 72 h; active compounds read low | actives 1.1% (n = 86,000);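 active = viability at or below 30%; inactive = viability above 30%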;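 also: 100% = median luminescence of DMSO-only cell control wells on each plate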
Numbers without * were called inactive; . = no result given. This is a sample that favours compounds with a hit; in the whole collection about 6.6% have one here.

SMILES | Lung fibro prol | Jurkat viability | H69AR growth 86K | HUVEC inhibit
CC(CC(=O)Nc1nc2ccccc2[nH]1)c1ccccc1 (centres undefined) | 91 | . | 12* | 88
CCCCCCc1cc2cc(C(N)=O)c(=N)oc2cc1O | 101 | . | 2.0* | 68
CCOC(=O)Cn1c2c(c(=N)c3ccccc31)CCC2 | . | 7 | . | .
O=C(NCCc1csc(-c2ccc(C(F)(F)F)cc2)n1)c1cccs1 | 97 | . | 89 | 83
Fc1ccccc1CSc1nc2ccccc2[nH]1 | 90 | . | 99 | 99
CCCS(=O)(=O)c1c(S(=O)(=O)CCC)c2c3ccccc3ccn2c1C(=O)OC | 84 | . | 27* | 74
Cn1c(=O)c(NCCc2ccccc2)c2c3c(cccc31)C(=O)c1ccccc1-2 | 90 | . | 91 | 88
CCN(CC)S(=O)(=O)c1cccc(-c2nnc(SCc3nc4ccccc4s3)o2)c1 | 81 | . | 35* | 87
COc1ccc(Cl)cc1C(=O)NCCN(C)C | 99 | . | 93 | 94
CC(C)(C)NC(=O)c1cnn2c1NC(c1ccc(F)cc1)CC2C(F)(F)F (centres undefined) | 33* | 3 | 67 | 98
CC(=O)NCCC(=O)Nc1sc2c(c1-c1nc3ccccc3[nH]1)CCCC2 | 100 | . | 36* | 78
Cc1cc(=O)n2[nH]c(C)c(-c3ccccc3)c2n1 | 101 | 4 | 71 | 86
OCCN1CCN(c2nc(-c3ccccc3)c3cc(Cl)ccc3n2)CC1 | 94 | 3 | 8.3* | 34
CCOC(=O)COc1ccc(S(=O)(=O)Nc2ccc(C)cc2)cc1 | 16* | . | 94 | 11*
C=CCn1c(/N=C/c2ccc(N(C)C)cc2)nc2ccccc21 | 101 | -4 | 95 | 82
Cc1ccccc1-c1nc(CN2CCC(C(=O)NCCCN3CCCC3)CC2)c(C)o1 | 89 | -1 | 100 | 71
Cc1cc(C)nc(/N=c2/ssnc2Cl)c1 | 105 | 4 | 20* | 113
O=C(c1ccc(CS(=O)(=O)c2ccccc2)o1)N1CCN(c2ncccn2)CC1 | 99 | 3 | 99 | 102
O=C(Nc1ccc(N2CCOCC2)cc1)Nc1ccc2nc(-c3ccco3)c(-c3ccco3)nc2c1 | 100 | 83* | 9.5* | 22*
Cn1c(=O)c2c(ncn2CC(COCc2ccc(Cl)cc2)OCc2ccc(Cl)cc2)n(C)c1=O (centres undefined) | 97 | . | 35* | 81
O=C(OCn1ncc(Br)c(Br)c1=O)c1c(F)cccc1F | 2.0* | . | 1.0* | 2.0*
c1ccc(-c2cc(-c3nn4c(-c5ccco5)nnc4s3)c3ccccc3n2)cc1 | 51 | 11 | 27* | 64
Cn1c(=O)c(C(=O)Nc2ccccn2)c(O)c2ccccc21 | 55 | 4 | 19* | 103
Clc1ccc(N2CCN(c3ncnc4c3oc3ccccc34)CC2)cc1 | 117 | -2 | 65 | 27*
O=S(=O)(/C=C/c1ccccc1)Nc1ccc2c(c1)OCO2 | 99 | . | 117 | 111
SMILES | Lung fibro prol | Jurkat viability | H69AR growth 86K | HUVEC inhibit
COc1ccc(C2C=C(c3ccccc3)Nc3nnnn32)cc1 (centres undefined) | 96 | 4 | 97 | 108
Cc1ccc(N=c2ssnc2Cl)cc1 | 97 | . | 2.4* | 101
CCc1nc2scc(-c3cccs3)c2c(=O)o1 | 98 | . | 82 | 88
CCOC(=O)c1cc(OC(=O)c2cccc([N+](=O)[O-])c2)n(-c2ccccc2)n1 | 96 | . | 89 | 98
Cc1ccc(C(=O)/C=C/c2cn(CN3CCN(C)CC3)c3ccccc23)cc1 | 89 | . | 5.8* | 64
CCOC(=O)c1c(NC(=O)C2COc3ccccc3O2)sc(C(C)=O)c1C (centres undefined) | 84 | . | 21* | 23*
Nc1c(S(=O)(=O)c2ccccc2)c2nc3ccccc3nc2n1/N=C/c1cccc(O)c1 | 100 | -5 | 1.4* | 6.9*
CCN(CC(=O)Nc1ccc2c(c1)CCC2)Cc1nc2ccccc2c(=O)[nH]1 | 86 | -3 | 33* | 84
O=C(Nc1nc(-c2cccs2)cs1)c1ccc(Cl)s1 | 98 | 18 | 3.6* | 43
CC(C)CC(c1nnnn1Cc1ccccc1)N1CCC(C(N)=O)CC1 (centres undefined) | 102 | . | 93 | 96
C=CCn1c(SCC(O)Cn2c3ccccc3c3ccccc32)nnc1-c1ccco1 (centres undefined) | 87 | 2 | 26* | 62
O=C(CSc1nn(-c2ccccc2)c(=S)s1)NC(=O)NCc1ccco1 | 106 | . | 40 | 80
COc1cc(-c2nnc3sc(-c4ccco4)nn23)cc(OC)c1OC | 86 | 6 | 18* | 77
CCOC(=O)C1(N(CC)CC)Sc2cc(C)ccc2NC1=O (centres undefined) | 55 | 36* | 15* | 74
CCc1nnc(NC(=O)CCN2C(=O)c3ccccc3C2=O)s1 | 97 | -1 | 95 | 107
Cc1c(C#N)c2ccccc2n1CC(=O)NCCc1c[nH]c2ccccc12 | 77 | 3 | 37* | 74
CCN(c1cccc(C)c1)S(=O)(=O)c1ccc2c(c1)CCN2C(C)=O | 70 | . | 29* | 71
C/C(Cl)=C\Cn1c(N2CCCCCC2)nc2c1c(=O)n(C)c(=O)n2C | 96 | 12 | 40 | 92
CCOc1cc(S(=O)(=O)N(Cc2ccccc2)Cc2ccccc2)c(OCC)cc1-n1cnnn1 | 88 | . | 77 | 110
CCC(Sc1nc(=O)cc(N)n1-c1ccccc1)C(=O)Nc1ccc(Cl)cn1 (centres undefined) | 102 | 0 | 90 | 93
Cc1cc(NC(=O)CN2CCCCC2C)no1 (centres undefined) | 105 | . | 90 | 104
CC(C)CCn1c(SCC(N)=O)nc2c1c(=O)n(C)c(=O)n2C | 93 | 2 | 39* | 100
CC1=C(C)/C(=N\OS(=O)(=O)c2ccccc2)C=CC1=O | 3.5* | . | 1.5* | 3.8*
CCCCCn1c(SCC#N)nc2cc(C(=O)NC3CCCCC3)ccc2c1=O | 48* | 12 | 53 | 67
CC(C)C(C(=O)OCC(=O)c1ccc2c(c1)NC(=O)CO2)N1C(=O)c2ccccc2C1=O (centres undefined) | 95 | -2 | 83 | 84
SMILES | Lung fibro prol | Jurkat viability | H69AR growth 86K | HUVEC inhibit
CCC(C)(C)C1CCc2c(sc(NC(=O)c3cccs3)c2C(N)=O)C1 (centres undefined) | 88 | . | 81 | 93
Cc1cccc(C(=O)O/N=C(\N)c2ccc(Br)cc2)c1 | 102 | . | 87 | 75
COc1ccccc1-n1c(CNC(=O)c2ccco2)nnc1SCC(=O)Nc1nccs1 | 95 | 1 | 33* | 71
COc1ccc(C(C[N+](=O)[O-])c2c(-c3ccccc3)cc3ccccn23)cc1 (centres undefined) | 43* | . | 12* | 61
CCCOc1ccc2oc(=O)c3c(c2c1)CCCN3C(=O)CN1CCc2ccccc2C1 | 94 | 1 | 40* | 44
COC(=O)c1noc(-c2ccc(C)cc2)n1 | 104 | . | 96 | 99
COc1ccc(OC)c(N(CC(N)=O)S(=O)(=O)c2ccc(OC)c(OC)c2)c1 | 109 | . | 110 | 98
CCN(CC)S(=O)(=O)c1cccc(-c2nnc(SCCCC(=O)c3ccc(F)cc3)o2)c1 | 93 | 21 | 37* | 102
